Compound activity (PubChem)
ABHD4 inh = inhibitors of mouse ABHD4 | 0.54% of 370,000 active | AID 720543 | Q8VD66 | inhibition, % at 8.92 µM | purified mABHD4, FP-Rh probe fluorescence polarization;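 active = inhibition exceeding the mean over every tested compound plus 3 SD, cut at about 30% in these data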;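 also: 0% = plate median of compound wells and 100% = S159A mutant with DMSO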
Target sequence (Q8VD66 whole entry, looked up): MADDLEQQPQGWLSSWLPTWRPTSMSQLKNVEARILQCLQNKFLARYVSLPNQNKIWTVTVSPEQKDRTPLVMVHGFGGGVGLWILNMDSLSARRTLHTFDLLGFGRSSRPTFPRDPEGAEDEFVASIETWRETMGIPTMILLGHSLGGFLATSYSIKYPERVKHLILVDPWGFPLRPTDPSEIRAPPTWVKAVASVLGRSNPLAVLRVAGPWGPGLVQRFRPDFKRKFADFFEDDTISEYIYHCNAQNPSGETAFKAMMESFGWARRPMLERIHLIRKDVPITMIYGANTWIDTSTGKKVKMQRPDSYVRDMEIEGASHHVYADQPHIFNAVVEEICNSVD
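assay system = mABHD4 protein | compound dosing = single nominal dose of 8.92 µM, 0.89% DMSO final | read-out basis = percent inhibition of probe binding, normalized to plate controls | schedule = Enzyme–compound pre-incubation 45 min, then probe 60 min, both 25 °C | detection = fluorescence polarization, excitation 525 nm, emission 598 nm, BODIPY TMR filters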
PAFAH1B3 FP inh = inhibitors of human PAFAH1B3. Q15102. recombinant PAFAH1B3, FP-rhodamine probe, fluorescence polarization. inhibition, % at 3.39 µM. 0.28% of 340,000 active. AID 492972;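 active = inhibition above the screen-wide average of all tested compounds plus 3 SD, cut at about 25% in these data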;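 also: 0% = enzyme with DMSO only and 100% = wells lacking PAFAH1B3 protein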
Target sequence (Q15102 whole entry, looked up): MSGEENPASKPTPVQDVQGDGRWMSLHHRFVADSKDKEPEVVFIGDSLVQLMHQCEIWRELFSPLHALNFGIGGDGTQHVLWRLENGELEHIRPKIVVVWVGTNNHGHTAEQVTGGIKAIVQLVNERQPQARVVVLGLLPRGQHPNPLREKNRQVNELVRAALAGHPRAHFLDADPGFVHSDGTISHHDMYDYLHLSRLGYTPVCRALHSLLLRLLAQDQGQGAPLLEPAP
PAFAH2 inh = inhibitors of human PAFAH2 | Q99487 | recombinant PAFAH2, FP-rhodamine activity probe, fluorescence polarization | inhibition, % at 3.39 µM | 0.99% of 340,000 active | AID 492956;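 active = inhibition above the mean over all tested compounds plus 3 SD, cut at about 30% in these data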;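 also: inhibitors block probe labeling of enzyme so polarization drops; 0% = enzyme with DMSO and 100% = wells lacking PAFAH2 protein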
HTRA1 inhibitor = blocks human HTRA1 serine peptidase. Q92743. recombinant HTRA1, FP-rhodamine activity-based probe, fluorescence polarization. inhibition, % at 5.96 µM. 0.5% of 340,000 active. AID 504803; in the data active = inhibition above about 36%;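 also: 0% = enzyme with DMSO and 100% = wells lacking enzyme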
pPAFAH FP inh = inhibitors of human plasma PAF acetylhydrolase (pPAFAH); AID 463082; Q13093; inhibition, % at 3.39 µM; 1.5% of 330,000 active; recombinant pPAFAH, FP-rhodamine probe fluorescence polarization;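 active = inhibition above the mean inhibition across the screen plus 3 SD, cut at about 25% in these data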;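 also: inhibitors block binding of the rhodamine activity-based probe so polarization drops; 0% = enzyme with DMSO and 100% = wells lacking pPAFAH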
PAFAH1B2 inh = blocks human PAF acetylhydrolase 1b catalytic subunit 2; recombinant PAFAH1B2, FP-rhodamine activity probe, fluorescence polarization; inhibition, % at 3.39 µM; 1.2% of 340,000 active; AID 492953;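 active = inhibition above the mean of all tested compounds plus 3 SD, cut at about 24% in these data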;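 also: 0% = enzyme with DMSO and 100% = wells lacking PAFAH1B2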
HTRA1 inh conf = HTRA1 (human) inhibition, confirmation; 66% of 1,600 active; shares compounds with HTRA1 inhibitor; AID 540248; recombinant HTRA1, FP-rhodamine activity-based probe, fluorescence polarization; inhibition, % at 5.96 µM;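 active = mean inhibition over three repeats above a set limit taken from the earlier primary screen, cut at about 37% in these data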;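 also: 0% = HTRA1 with DMSO and 100% = wells lacking HTRA1; inhibitors block probe binding so polarization drops and inhibition rises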
* marks the source's active call; other numbers are inactive results; . = no result shown. The list is not random: actives were taken first. Their share in the collection is about 2.8%.

SMILES	ABHD4 inh	PAFAH1B3 FP inh	PAFAH2 inh	HTRA1 inhibitor	pPAFAH FP inh	PAFAH1B2 inh	HTRA1 inh conf
O=C(O)c1ccc([N+](=O)[O-])c2c1C(=O)c1ccccc1C2=O	0	15	16	16	5	14	.
COc1cccc(/C=N/Nc2ncnc3c2ncn3Cc2ccccc2)c1O	25	3	15	41*	7	3	47*
CC1=NN(c2ccccc2)C(=O)C1N=Nc1ccc(C)cc1 (stereo unspecified)	.	.	.	.	1	.	.
O=C1CSC(=S)N1N=Cc1c[nH]c2ccc(Br)cc12	25	.	.	56*	.	.	60*
O=C(NNc1nc2ccc(Cl)cc2s1)c1cc(-c2cccs2)nc2ccccc12	-6	14	-4	42*	15	-2	56*
Cc1c2cc[n+](CCN3CCCCC3)cc2c(C)c2c1[nH]c1ccc(O)cc12	.	11	7	41*	.	5	55*
Cc1ccc(-n2c(C)cc(-c3csc(N)n3)c2C)cc1	18	1	3	52*	25*	-2	50*
CCOc1ccc(NC(=O)CN(C)C(=O)CC2CC3CCC2C3)cc1OCC (stereo unspecified)	4	0	-6	-3	0	-3	.
CCN(CC)CCNC(=O)c1cc2c(=O)n(C)c3ccccc3c2n1C	-4	2	-1	4	-5	-1	.
CCC(=O)NC(c1cc(Cl)c2cccnc2c1O)C(C)C (stereo unspecified)	11	4	0	53*	4	4	58*
Cc1ccc(NS(=O)(=O)c2ccc3[nH]c(=O)[nH]c3c2)cc1	-10	11	1	-8	22	6	.
O=c1cc2oc3cc(O)c(O)cc3c(-c3ccccc3O)c-2cc1O	.	-62	42*	60*	.	27*	127*
OC[C@H]1CC[C@@H]2O[C@H](CCc3ccc(-c4ccc(F)cc4)cc3)[C@H](n3cc(C4CC4)nn3)C[C@@H]2O1	-14	.	.	.	.	.	.
O=C(Oc1c(CN2CCOCC2)cc(Cl)c2cccnc12)c1ccccc1F	27	11	7	41*	6	3	34
OCCN(CCO)c1ccc(C(c2ccccc2Cl)c2ccc(N(CCO)CCO)cc2Cl)c(Cl)c1	.	20	22	44*	25*	9	61*
O=c1nc(/C=C/c2ccc(O)c(O)c2)oc2ccccc12	.	1	-1	72*	.	6	76*
CCOC(=O)Nc1ccc(NCc2ccc(F)cc2)nc1N	-13	8	0	60*	17	3	4
O=C(CSc1nnc(-c2ccccc2)n1-c1ccc(Cl)cc1)c1ccccc1Br	-19	.	.	.	.	.	.
COc1cc(/C=N/n2c(-c3ccc4c(c3)NC(=O)CO4)csc2=Nc2cccc(C)c2)ccc1O	21	12	0	44*	34*	9	82*
COc1cccc(OC(C)CCN2CCC(C(O)(c3ccccc3)c3ccccc3)CC2)c1 (stereo unspecified)	5	.	.	.	.	.	.
COC(=O)c1cc(S(=O)(=O)N2CCN(c3ccccc3Cl)CC2)cn1C	-3	.	.	.	.	.	.
Oc1c(Cl)cc(CN2CCOCC2)c2cccnc12	6	8	7	41*	28*	5	31
O=[N+]([O-])c1cc(Cl)c2cccnc2c1O	10	8	5	43*	7	-5	52*
O=C(Nc1ccccc1)c1ccc(Br)c(S(=O)(=O)Nc2cccnc2)c1	4	-11	-6	3	-13	-2	.
O=C1C=CC(=O)c2c(O)c(CO)c(CO)c(O)c21	62*	50*	68*	46*	.	25*	57*
SMILES	ABHD4 inh	PAFAH1B3 FP inh	PAFAH2 inh	HTRA1 inhibitor	pPAFAH FP inh	PAFAH1B2 inh	HTRA1 inh conf
Cc1cc(C)nc(SCC(=O)N/N=C/c2cccn2-c2cccc(C(F)(F)F)c2)n1	-19	5	-1	1	6	-1	.
COc1ncc(-c2cc(C(C)=O)c3n(c2=O)CCC3)c(OC)n1	3	.	.	.	.	.	.
COc1ccc(/C=N\NC(=O)c2cc(O)c(O)c(O)c2)cc1CN1CCN(c2ccc(F)cc2)CC1	29	13	-6	83*	30*	-6	78*
O=C(OCC(=O)c1ccc[nH]1)c1ccc([N+](=O)[O-])cc1	5	5	6	3	8	1	.
CN1CCN(Cc2cc(COCc3ccccc3)c3cccnc3c2O)CC1	-2	12	11	50*	9	-1	87*
C=CCn1c(SCC(=O)c2ccc(O)c(O)c2)nnc1-c1cccc(Cl)c1	23	5	39*	56*	28*	5	73*
Oc1c(CN2CCCCC2)cc(Br)c2cccnc12	21	13	-3	71*	12	6	72*
c1ccc2c(c1)NCC1CCCN21 (stereo unspecified)	22	7	9	44*	12	0	18
Cc1ccc(-c2nnc(SCC(=O)Nc3ccc4c(c3)OCCO4)n2-c2ccc(C)cc2)cc1	2	.	.	.	.	.	.
O=C(COC(=O)c1cccnc1Cl)NCc1cccs1	-1	-5	1	3	10	5	.
CC(C)C[C@@H](CO)N1Cc2nnn(Cc3ccccc3)c2-c2ccccc2S1(=O)=O	5	.	.	.	.	.	.
Cn1nccc1C(=O)N/N=C/c1c(O)ccc2ccccc12	5	11	9	55*	23	15	54*
NC(=O)c1ccc(NC(=O)COC(=O)/C=C/c2cccs2)cc1	0	6	17	0	-1	1	.
CCC(=O)NC(c1ccc(Cl)cc1Cl)c1ccc2cccnc2c1O (stereo unspecified)	19	14	6	74*	27*	0	73*
C[C@H]1[C@H](N(Cc2ccccc2)Cc2ccccc2)CC[C@@]23CCCN2C(=O)CCC[C@@H]13	-4	.	.	.	.	.	.
CCC(c1ccc(O)c(O)c1)C(CC)c1ccc(O)c(O)c1 (stereo unspecified)	.	-4	-2	59*	.	27*	68*
O=C1CC(c2ccc(O)cc2)Oc2cc(O)cc(O)c21 (stereo unspecified)	-6	6	-6	7	4	2	.
Cc1ccc(N2C(=O)C3CCC(C)(C2=O)C3(C)C)cc1 (stereo unspecified)	4	0	8	7	-1	-2	.
CC[n+]1ccc(C)c2cc(SC(F)(F)F)ccc21	.	6	-2	36*	11	-1	24
CCc1ccc2c(c1)C1(NN=C(c3ccc(C)cc3)S1)C(=O)N2 (stereo unspecified)	-1	0	-3	37*	2	3	53*
CCOC(=O)c1sc(NC(=O)Nc2ccccc2Cl)cc1C	-11	6	-47	-27	14	2	.
O=S(=O)(O)c1ccc(O)c2cc(Nc3ccccc3)ccc12	78*	76*	89*	67*	.	58*	44*
Fc1ccccc1-c1n[nH]c(=S)n1N=Cc1ccc(-c2ccccc2)cc1	-1	.	.	.	.	.	.
